Source: ChEMBL document CHEMBL2413057, “Synthesis and in vitro evaluation of new ethyl and methyl quinoxaline-7-carboxylate 1,4-di-N-oxide against Entamoeba histolytica” (Bioorg Med Chem, 2013)

How the values were obtained:
Entamoeba histolytica = assay: Antiamoebic activity against trophozoite stage of Entamoeba histolytica HM-1:IMSS assessed as growth inhibition after 48 hrs by microdilution method; type: functional, organism-based
Summary of the method: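 Axenic log-phase HM1:IMSS trophozoites grown in BI-S-33 medium with 20% calf serum, viability counted by trypan blue, seeded at 10⁵/mL (100 µL per well). Compounds dissolved in 0.1% DMSO, two-fold serial dilutions in medium. Incubated 37 °C, 48 h, then WST-1 added for 4 h at 37 °C, OD 490 nm. IC50 by linear regression of % inhibition versus concentration, duplicate, mean ± SD.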

[1] = Selectivity index, ratio of IC50 for african green monkey Vero cells to IC50 for trophozoite stage of Entamoeba histolytica HM-1:IMSS
Summary of the method: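 Computed as VERO toxicity IC50 divided by the E. histolytica IC50, where each IC50 is the concentration that kills 50% of the respective cells.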

Vero = assay: Cytotoxicity against african green monkey Vero cells assessed as cell viability after 48 hrs by WST-1 assay; type: cell-based; conditions: Chlorocebus sabaeus
Summary of the method: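 VERO cells in MEM with 0.1 mM nonessential amino acids, 1 mM pyruvate and 10% FBS, 37 °C, 5% CO₂. Plated at 10⁴ cells/well, 24 h before dosing. Compounds diluted in complete medium to 0.1–100 µM, 48 h exposure against an untreated control. WST-1 added for 4 h at 37 °C. Quadruplicate, repeated twice, mean ± SD, ANOVA.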

[2] = Entamoeba histolytica, HM-1:IMSS, 48 h, read-out: IC50

CCOC(=O)c1ccc2no[n+]([O-])c2c1
IC50 (Entamoeba histolytica; [2]): 221 µM

Cc1ncc([N+](=O)[O-])n1CCO [METRONIDAZOLE]
Ratio IC50 [1]: >22.22 | IC50 (Vero): > 100 µM | IC50 (Entamoeba histolytica; [2]): 4.5 µM

CCOC(=O)c1c(-c2ccccc2)[n+]([O-])c2ccc(C(=O)OC)cc2[n+]1[O-]
IC50 (Entamoeba histolytica; [2]): 12.2 µM

COC(=O)c1ccc2no[n+]([O-])c2c1
IC50 (Entamoeba histolytica; [2]): 74.5 µM

CCOC(=O)c1ccc2c(c1)[n+]([O-])c(C(=O)c1cccs1)c(C(F)(F)F)[n+]2[O-]
Ratio IC50 [1]: 2.69 | IC50 (Vero): 6.74 µM | IC50 (Entamoeba histolytica; [2]): 2.5 µM

CCOC(=O)c1ccc2c(c1)[n+]([O-])c(C(=O)OCC)c(C)[n+]2[O-]
IC50 (Entamoeba histolytica; [2]): 4.18 µM

COC(=O)c1ccc2c(c1)[n+]([O-])c(C(C)=O)c(C(F)(F)F)[n+]2[O-]
Ratio IC50 [1]: 2.14 | IC50 (Vero): 3.28 µM | IC50 (Entamoeba histolytica; [2]): 1.53 µM

[O-][n+]1onc2ccccc21 [BENZO[C][1,2,5]OXADIAZOLE 1-OXIDE]
IC50 (Entamoeba histolytica; [2]): 12 µM

COC(=O)c1ccc2c(c1)[n+]([O-])c(C(=O)OC(C)(C)C)c(C)[n+]2[O-]
IC50 (Entamoeba histolytica): ND(Insoluble)

CCOC(=O)c1ccc2c(c1)[n+]([O-])c(C(C)=O)c(C(F)(F)F)[n+]2[O-]
Ratio IC50 [1]: 6.6 | IC50 (Vero): 13.1 µM | IC50 (Entamoeba histolytica; [2]): 1.98 µM

CCOC(=O)c1ccc2c(c1)[n+]([O-])c(C(=O)CC)c(C(F)(F)F)[n+]2[O-]
IC50 (Entamoeba histolytica; [2]): 18.1 µM

COC(=O)c1ccc2c(c1)[n+]([O-])c(C(=O)c1ccc3ccccc3c1)c(C(F)(F)F)[n+]2[O-]
IC50 (Entamoeba histolytica; [2]): 5.29 µM

CCOC(=O)Cc1c(C(=O)OCC)[n+]([O-])c2cc(C(=O)OC)ccc2[n+]1[O-]
IC50 (Entamoeba histolytica; [2]): 1.91 µM

CCOC(=O)c1c(C)[n+]([O-])c2ccc(C(=O)OC)cc2[n+]1[O-]
Ratio IC50 [1]: >50.25 | IC50 (Vero): > 100 µM | IC50 (Entamoeba histolytica; [2]): 1.99 µM

CCOC(=O)c1ccc2c(c1)[n+]([O-])c(C(=O)OCc1ccccc1)c(C)[n+]2[O-]
IC50 (Entamoeba histolytica): ND(Insoluble)

O=C(O)c1ccc2no[n+]([O-])c2c1
IC50 (Entamoeba histolytica): ND(Insoluble)

COC(=O)c1ccc2c(c1)[n+]([O-])c(C(=O)c1cccs1)c(C(F)(F)F)[n+]2[O-]
Ratio IC50 [1]: 16.74 | IC50 (Vero): 5.86 µM | IC50 (Entamoeba histolytica; [2]): 0.35 µM

COC(=O)c1ccc2c(c1)[n+]([O-])c(C(=O)c1ccccc1)c(C(F)(F)F)[n+]2[O-]
IC50 (Entamoeba histolytica; [2]): 6.07 µM

COC(=O)c1ccc2c(c1)[n+]([O-])c(C(=O)Nc1ccccc1)c(C)[n+]2[O-]
IC50 (Entamoeba histolytica; [2]): 4.14 µM

COC(=O)c1ccc2c(c1)[n+]([O-])c(C(C)=O)c(C)[n+]2[O-]
Ratio IC50 [1]: >70.92 | IC50 (Vero): > 100 µM | IC50 (Entamoeba histolytica; [2]): 1.41 µM

COC(=O)c1ccc2c(c1)[n+]([O-])c(C(=O)OC)c(C)[n+]2[O-]
IC50 (Entamoeba histolytica; [2]): 4.17 µM

CCOC(=O)c1ccc2c(c1)[n+]([O-])c(C(=O)OC)c(C)[n+]2[O-]
Ratio IC50 [1]: >53.19 | IC50 (Vero): > 100 µM | IC50 (Entamoeba histolytica; [2]): 1.88 µM

CCOC(=O)c1ccc2c(c1)[n+]([O-])c(C(N)=O)c(C)[n+]2[O-]
Ratio IC50 [1]: >68.02 | IC50 (Vero): > 100 µM | IC50 (Entamoeba histolytica; [2]): 1.47 µM

CCOC(=O)c1ccc2c(c1)[n+]([O-])c(C(=O)c1ccccc1)c(C)[n+]2[O-]
Ratio IC50 [1]: >51.81 | IC50 (Vero): > 100 µM | IC50 (Entamoeba histolytica; [2]): 1.93 µM

CCOC(=O)c1ccc2c(c1)[n+]([O-])c(C(=O)Nc1ccccc1)c(C)[n+]2[O-]
IC50 (Entamoeba histolytica): ND(Insoluble)

COC(=O)c1ccc2c(c1)[n+]([O-])c(C(=O)c1ccccc1)c(C)[n+]2[O-]
IC50 (Entamoeba histolytica; [2]): 3.43 µM

CC(=O)Oc1ccccc1C(=O)Nc1ncc([N+](=O)[O-])s1 [NITAZOXANIDE]
Ratio IC50 [1]: 2.75 | IC50 (Vero): 10.7 µM | IC50 (Entamoeba histolytica; [2]): 3.9 µM

CCOC(=O)c1ccc2c(c1)[n+]([O-])c(C(=O)OCC)c(-c1ccccc1)[n+]2[O-]
IC50 (Entamoeba histolytica; [2]): 7.13 µM

CCOC(=O)c1ccc2c(c1)[n+]([O-])c(C(=O)c1ccco1)c(C(F)F)[n+]2[O-]
IC50 (Entamoeba histolytica; [2]): 3.81 µM

CCOC(=O)c1ccc2c(c1)[n+]([O-])c(C(=O)c1ccc3ccccc3c1)c(C(F)(F)F)[n+]2[O-]
IC50 (Entamoeba histolytica): ND(Insoluble)

COC(=O)c1ccc2c(c1)[n+]([O-])c(C(=O)C(C)C)c(C(F)(F)F)[n+]2[O-]
Ratio IC50 [1]: 3.7 | IC50 (Vero): 6.97 µM | IC50 (Entamoeba histolytica; [2]): 1.88 µM
